Screening data: PubChem BioAssay, several laboratories
Cneo AK release = Cryptococcus neoformans cell lysis inducers, primary screen, AK release luminescence, single concentration | lysis activity, % at 15 µM | 360,000 compounds, 0.2% hits | C. neoformans lysis, adenylate kinase release luminescence, 4 h; normalised: neutral wells 0, clomiphene wells 100;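 active = mean lysis activity across replicates of at least 80%, whatever share of replicates individually reach that level; inactive = mean lysis activity below 80%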
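Material – log-phase Cryptococcus neoformans yeast cells · Input – 5 × 10^6 yeast cells/mL · Medium – fresh YPD growth medium · Doses – single compound concentration per well · Timing – static 4 h at 37 °C with compound, 1 h detection · Detection – adenylate kinase release luminescence · Read-out – signal increase indicating cell lysis · Control set – Clomiphene as positive lysis control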
SUMO Mot1 rescue = yeast Mot1-301 growth rescue at high temperature, primary screen, SUMOylation pathway inhibitor project, S. cerevisiae, ATP luminescence, 38.5C; 320,000 compounds, 1% hits; S. cerevisiae Mot1-301 growth rescue; percent above DMSO median, 100 means doubled; growth rescue, % at 18.8 µM;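 active = every valid replicate shows activation above 250% relative to neutral control wells; inactive = the rest, any valid replicate at or below 250%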;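 also: OY570 slx delta 5 strain wells were the positive control but not used for scaling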
Ecoli rRNA inh = reduced GFP signal of wild-type E. coli, primary screen, bacterial rRNA inhibitor project, GFP/RFP fluorescence, OD600, single point; E. coli WT GFP vs humanized-ribosome RFP mutants, 24 h; active compounds read low; DMSO median 0, no signal -100; 350,000 compounds, 1.6% hits; GFP signal change (wild-type ribosome), % (test concentration not listed);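 active = significant combined selectivity score with lowered wild-type GFP, culture density cut under 30%, mutant RFP and density less affected; inactive = any of these conditions unmet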
PglD inh = C. jejuni PglD acetyltransferase inhibitors, primary screen, biochemical, DTNB colorimetric, single point; AID 602405, 2012; UDP-N-acetylbacillosamine N-acetyltransferase PglD (Campylobacter jejuni); inhibition, % at 12.5 µM; 360,000 compounds, 0.098% hits; purified PglD enzyme, DTNB colorimetric CoA detection; in the data active = inhibition above about 16%, passing the limit was not always enough
Yeast superoxide = reduction of superoxide in aged yeast, primary screen, HTS; S. cerevisiae aged cells, superoxide DHE fluorescence; active compounds read low; superoxide response (% of plate mean), % at 10 µM; 330,000 compounds, 0.18% hits;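 active = superoxide response under a set limit, about three screen SD below normal, cut at about 65% in these data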;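 also: yeast aged for seven days with compound at 30 °C before DHE staining; 100% = average MFI of all compound-treated wells on the plate with controls excluded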
An asterisk follows results filed as active; · = no result given. A selection: hits, their analogues and other compounds. The true share with any hit is near 2.2%.

SMILES	Cneo AK release	SUMO Mot1 rescue	Ecoli rRNA inh	PglD inh	Yeast superoxide
C/C(=N\Nc1ccc(S(=O)(=O)Nc2ccccc2)cc1[N+](=O)[O-])c1ccncc1	·	-23	24	·	101
CNC(=O)C[C@H]1CC[C@@H]2[C@H](COc3ccc(NS(=O)(=O)c4ccccc4C)cc3C(=O)N2C)O1	-5	·	0	3	·
CCOC(=O)Cc1csc(NC(=O)c2cc3ccccc3o2)n1	·	-18	-19*	·	91
C[C@@H]1CN([C@@H](C)CO)C(=O)Cc2cc(NC(=O)Nc3ccccc3)ccc2O[C@@H]1CN(C)S(C)(=O)=O	-1	·	3	1	·
O=C(Cc1cccc(NC(=O)C2CCN(C(=O)C3CCCC3)CC2)c1)Nc1cccc(C(=O)N2CCCC2)c1	5	-19	-21*	4	92
CC(C)NC(=O)Nc1ccc2c(c1)C(=O)N([C@@H](C)CO)C[C@@H](C)[C@@H](CN(C)C(=O)c1ccncc1)OCCCC[C@@H](C)O2	111*	·	-4	2	·
CCCOC(c1ccccc1)(c1ccccc1)C(Oc1nc(C)cc(C)n1)C(=O)O (stereo not given)	-2	0	-19*	-2	99
CN(C)Cc1nc2ccccc2c(=O)n1Cc1nc(-c2cccc([N+](=O)[O-])c2)cs1	·	6	-24*	·	93
Cc1cc(C)nc(SCC(=O)NNC(=O)c2ccccc2C)n1	3	2	5	1	65*
C[C@@H]1CN([C@H](C)CO)C(=O)c2cccc(NC(=O)c3ccncc3)c2O[C@H]1CN(C)C(=O)Nc1ccccc1	104*	·	3	-1	·
COc1cc(/C=N/NC(=O)c2cc(-c3ccc4c(c3)OCO4)n[nH]2)ccc1O	·	-22	-26*	·	105
O=C(C[C@H]1CC[C@H]2[C@@H](COC[C@H](O)CN2Cc2cccc(C(F)(F)F)c2)O1)NCc1ccccc1	-1	·	-16	0	·
O=C(NN(c1ccccc1)c1ccccc1)c1ccc([N+](=O)[O-])o1	0	-19	-29*	-1	111
Cc1ccccc1CN1C(=O)C(C)S/C1=N/N=C/c1ccco1 (stereo not given)	·	23	-23*	·	88
Cc1ccc(NC(=O)COc2ccccc2C#N)cc1S(=O)(=O)N1CCCCCC1	1	·	-25*	6	112
O=C(C1CC1)N1CCC(c2nc(-c3ccc(S(=O)(=O)N4CCCC4)cc3)no2)CC1	-4	-2	2	-1	107
CCC(=O)N1CC2(C1)CN(C(=O)CN1CCOCC1)[C@@H](CO)c1[nH]c3cc(OC)ccc3c12	·	·	4	·	·
CS(=O)(=O)N1CCc2cc(NC(=O)c3ccc(Cl)cc3Cl)ccc21	·	9	-24*	·	94
CS(=O)(=O)c1cccc(C(=O)Nc2cccc(-c3nc4ccccc4[nH]3)c2)c1	-4	404	-19*	-1	102
N/C(=N/OC(=O)c1ccccc1F)c1nonc1N	·	236	-2	·	109
CC(C)Cc1ccc(C(C)C(=O)Nc2ccc(O)cc2)cc1 (stereo not given)	1	63	-27	-8	100
O=C(Nc1ccccc1C(=O)N/N=C/c1ccc(O)cc1)c1ccccc1	·	245	-30*	·	100
C[C@H](CO)N1C[C@H](C)[C@@H](CN(C)S(=O)(=O)c2ccc(C#N)cc2)OCc2ccccc2-c2c(n(C)c3ccccc23)C1=O	0	·	-2	4	·
Cc1nc(NC(=S)Nc2ccccc2)sc1C	·	-22	-27*	·	105
CN1CCc2c(sc(N)c2C(=O)c2ccc(Cl)cc2)C1	164*	69	3	3	96
SMILES	Cneo AK release	SUMO Mot1 rescue	Ecoli rRNA inh	PglD inh	Yeast superoxide
Cc1ccc(S(=O)(=O)N(C)C[C@@H]2Oc3ccc(NS(=O)(=O)c4c(C)noc4C)cc3C(=O)N([C@@H](C)CO)C[C@@H]2C)cc1	-3	·	5	3	·
COc1ccc2c3c([nH]c2c1)[C@@H](CO)N(C(=O)c1ccccc1)CC31CCN(C(=O)NC(C)C)CC1	·	·	2	·	·
CCOc1cc2[nH]c(=S)n(C(C)C)c(=O)c2cc1OCC	0	-2	·	2	102
Cc1ccc(NC(=S)N=Nc2c(O)[nH]c3ccccc23)cc1	·	17	5	·	108
Cc1noc(C)c1NC(=O)Nc1ccc2c(c1)C(=O)N([C@H](C)CO)C[C@@H](C)[C@H](CN(C)C(=O)Nc1ccc(F)cc1)OCCCC[C@@H](C)O2	99*	·	-3	-4	·
C[C@H](CO)N1C[C@H](C)[C@@H](CN(C)C)OCCCC[C@H](C)Oc2ccc(NS(C)(=O)=O)cc2C1=O	·	·	1	·	·
Cc1ccnc(NC(=O)CCCc2c[nH]c3ccccc23)c1	-1	-5	9	-3	110
O=C(NC(=S)Nc1ccccc1N1CCN(C(=O)c2ccccc2)CC1)c1ccccc1F	16	1	-5	-2	104
COc1cccc(S(=O)(=O)N(C)C[C@H]2OCc3ccccc3-c3ccccc3C(=O)N([C@H](C)CO)C[C@@H]2C)c1	0	·	10	-1	·
O=C(Cn1cncn1)NCc1ccccc1Br	0	-6	·	2	92
CCOc1ccccc1NC(=O)c1csc(C)c1C	-7	-9	-31*	-5	100
O=c1c2ccccc2nc(COc2ccccc2)n1/N=C/c1ccc(O)cc1O	·	-5	-31*	·	101
CC1(C)Cc2c(sc3nc(N/N=C/c4ccccc4)[nH]c(=O)c23)CO1	·	5	-1	·	94
O=C(c1csc(Nc2cccc3ccccc23)n1)N1CCCC1	-5	607*	-32*	4	101
O=C(/C=C/c1ccccc1Cl)N(Cc1cccs1)C1CCS(=O)(=O)C1 (stereo not given)	0	0	-35*	2	113
Fc1ccc(-c2csc3ncnc(N4CCN(Cc5ccccc5)CC4)c23)cc1	-1	-1	-23*	-3	101
COc1ccc(CCNC(=O)c2ccc(Cl)c(S(=O)(=O)N3CCCC3)c2)cc1	0	·	-29*	-4	85
Cc1c(Cl)cnc(NC(=O)COC(=O)/C=C/c2ccco2)c1Cl	-1	·	4	-4	·
Oc1ccc(-c2nnc(SCc3ccccc3)o2)cc1	-4	-2	-5	1	103
CCN(Cc1ccccc1)C(=O)COC(=O)c1cnc(C)cn1	-1	-5	7	-4	105
